Test results taken from ChEMBL document CHEMBL4400546, “A Cinchona Alkaloid Antibiotic That Appears To Target ATP Synthase in Streptococcus pneumoniae” (J Med Chem, 2019).
In brackets after ≈: the same amount, converted by molar mass. Activity calls are given as the source filed them. No cut-off for these calls is given here.

Key:
Streptococcus pneumoniae [1] = experiment: Bacteriostatic activity against Streptococcus pneumoniae D39 at 1 to 5 times MIC using 10^7CFU inoculum after 18 hrs by time-kill assay; format: functional, organism-based
Summary of the method: (§1)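 Time-kill in S. pneumoniae D39 at multiples of MIC. Killing is followed by OD620 up to 18 h, with CFU determined at each time point by plating. Vancomycin is the positive control. Four independent experiments.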

[2] = test system: Streptococcus pneumoniae D39; experiment: Inhibition of wild-type Streptococcus pneumoniae D39 ATP synthase atpE assessed as intracellular pH at 0.25 ug/ml measured at 5 mins by pH-sensitive GFP-based fluorescence assay (reference value: 7.34 +/- 0.04); format: cell-based
Summary of the method: (§2)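 S. pneumoniae D39 WT and isogenic atpE G142C or G145A mutants carry a plasmid-borne ratiometric pH-sensitive GFP biosensor. Cells are in PBS pH 7.2 with 10 mM glucose and are treated with compound, DMSO (0.5% v/v) or CCCP (10 µM). Intracellular pH is read immediately and at 5-min intervals. Two independent experiments, each in triplicate.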

Enterobacter cloacae = experiment: Antibacterial activity against Enterobacter cloacae TH11715 after 20 hrs by CLSI-based microdilution method; format: functional; settings: TH11715, 20 h
Streptococcus pyogenes = experiment: Antibacterial activity against Streptococcus pyogenes ST157 after 20 hrs by CLSI-based microdilution method; format: functional; settings: ST157, 20 h
Streptococcus pneumoniae [3] = experiment: Potentiation of vancomycin-induced antibacterial activity against Streptococcus pneumoniae D39 at 2 times MIC after 20 hrs by checkerboard assay; format: functional
Summary of the method: (§3)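 Checkerboard combination assay in S. pneumoniae D39 with the partner antibiotic. Fractional inhibitory concentration indices were calculated, and the minimum FICI was taken per combination. Three to four independent checkerboards were run.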

[4] = test system: Streptococcus pneumoniae D39; experiment: Inhibition of wild-type Streptococcus pneumoniae D39 ATP synthase atpE G142C mutant assessed as reduction in intracellular pH at >0.25 to 8 ug/ml measured at 5 mins by pH-sensitive GFP-based fluorescence assay; format: cell-based; summary of the method: as §2
Streptococcus pneumoniae [5] = experiment: Bacteriostatic activity against Streptococcus pneumoniae D39 at 1 to 5 times MIC after 18 hrs by time-kill assay; format: functional, organism-based; summary of the method: as §1
Streptococcus pneumoniae [6] = experiment: Potentiation of penicillin-induced antibacterial activity against Streptococcus pneumoniae D39 at 2 times MIC after 20 hrs by checkerboard assay; format: functional; summary of the method: as §3
[7] = test system: Streptococcus pneumoniae D39; experiment: Inhibition of wild-type Streptococcus pneumoniae D39 ATP synthase atpE assessed as intracellular pH at 0.0625 ug/ml measured at 5 mins by pH-sensitive GFP-based fluorescence assay (reference value: 7.34 +/- 0.04); format: cell-based; summary of the method: as §2
Acinetobacter baumannii = experiment: Antibacterial activity against Acinetobacter baumannii TH9781 after 20 hrs by CLSI-based microdilution method; format: functional; settings: TH9781, 20 h
[8] = Cytotoxicity against human HepG2 cells assessed as reduction in cell viability after 48 hrs by Alamar Blue assay; format: cell-based
Streptococcus pneumoniae [9] = experiment: Antibacterial activity against optochin-resistant Streptococcus pneumoniae R6 expressing atpE G142C mutant after 20 hrs by CLSI-based microdilution method; format: functional; settings: R6, 20 h
Streptococcus pneumoniae [10] = experiment: Antibacterial activity against Streptococcus pneumoniae D39 after 20 hrs by CLSI-based microdilution method; format: functional; settings: D39, 20 h
Streptococcus pneumoniae [11] = experiment: Antibacterial activity against penicillin/erythromycin/meropenem/tetracycline-resistant Streptococcus pneumoniae TH2863 (19F) after 20 hrs by CLSI-based microdilution method; format: functional
[12] = test system: Streptococcus pneumoniae D39; experiment: Inhibition of wild-type Streptococcus pneumoniae D39 ATP synthase atpE assessed as intracellular pH at 0.0625 ug/ml measured immediately post treatment by pH-sensitive GFP-based fluorescence assay (reference value: 7.34 +/- 0.04); format: cell-based; summary of the method: as §2
Streptococcus pneumoniae [13] = experiment: Antibacterial activity against optochin-resistant Streptococcus pneumoniae R6 expressing atpE G145A mutant after 20 hrs by CLSI-based microdilution method; format: functional; settings: R6, 20 h
Streptococcus pneumoniae [14] = experiment: Antibacterial activity against Streptococcus pneumoniae R6 after 20 hrs by CLSI-based microdilution method; format: functional; settings: R6, 20 h
Streptococcus pneumoniae [15] = experiment: Bactericidal activity against Streptococcus pneumoniae D39 after 24 hrs; format: functional; settings: D39, 24 h
Streptococcus mitis = experiment: Antibacterial activity against Streptococcus mitis ST138 after 20 hrs by CLSI-based microdilution method; format: functional; settings: ST138, 20 h
[16] = test system: Streptococcus pneumoniae D39; experiment: Inhibition of wild-type Streptococcus pneumoniae D39 ATP synthase atpE G145 mutant assessed as reduction in intracellular pH at >2 ug/ml measured at 5 mins by pH-sensitive GFP-based fluorescence assay; format: cell-based; summary of the method: as §2
Streptococcus pneumoniae [17] = experiment: Antibacterial activity against amoxicillin/penicillin/chloramphenicol/erythromycin/meropenem/cefotaxime-resistant Streptococcus pneumoniae TH2582 (19A) after 20 hrs by CLSI-based microdilution method; format: functional
[18] = test system: Streptococcus pneumoniae D39; experiment: Inhibition of wild-type Streptococcus pneumoniae D39 ATP synthase atpE G142C mutant assessed as change in intracellular pH at 0.25 ug/ml measured at 5 mins by pH-sensitive GFP-based fluorescence assay (reference value: 7.34 +/- 0.04); format: cell-based; summary of the method: as §2
Streptococcus pneumoniae [19] = experiment: Bacteriostatic activity against Streptococcus pneumoniae D39 assessed as resistant frequency at 4 to 16 times MIC after 24 hrs by time-kill assay; format: functional, organism-based
Streptococcus pneumoniae [20] = experiment: Potentiation of levofloxacin-induced antibacterial activity against Streptococcus pneumoniae D39 at 2 times MIC after 20 hrs by checkerboard assay; format: functional; summary of the method: as §3
Streptococcus pneumoniae [21] = experiment: Potentiation of rifampicin-induced antibacterial activity against Streptococcus pneumoniae D39 at 2 times MIC after 20 hrs by checkerboard assay; format: functional; summary of the method: as §3
[22] = test system: Mycobacterium tuberculosis; experiment: Antibacterial activity against Mycobacterium tuberculosis H37Rv after […] by CLSI-based microdilution method; format: functional
[23] = test system: Streptococcus pneumoniae D39; experiment: Inhibition of wild-type Streptococcus pneumoniae D39 ATP synthase atpE assessed as intracellular pH at 0.25 ug/ml measured at 10 mins by pH-sensitive GFP-based fluorescence assay (reference value: 7.34 +/- 0.04); format: cell-based; summary of the method: as §2
Staphylococcus aureus = experiment: Antibacterial activity against Staphylococcus aureus TH4114 after 20 hrs by CLSI-based microdilution method; format: functional; settings: TH4114, 20 h
[24] = Mitochondrial toxicity in human HepG2 cells assessed as reduction in cell viability after 24 hrs in presence of glucose by CellTiter-Glo assay; format: cell-based
Summary of the method: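 HepG2 cells grown in DMEM with 10 mM glucose, treated 24 h; viability read by CellTiter-Glo luminescence. Value is the concentration giving 90% loss of viability (CC90) from dose-response curves, top concentration 300 µM.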

Pseudomonas aeruginosa = experiment: Antibacterial activity against Pseudomonas aeruginosa TH4090 after 20 hrs by CLSI-based microdilution method; format: functional; settings: TH4090, 20 h
Klebsiella pneumoniae = experiment: Antibacterial activity against Klebsiella pneumoniae ATCC 13883 after 20 hrs by CLSI-based microdilution method; format: functional; settings: ATCC 13883, 20 h
Streptococcus pneumoniae [25] = experiment: Antibacterial activity against amoxicillin/penicillin/cefotaxime/erythromycin/tetracycline-resistant Streptococcus pneumoniae TH2784 (19F) after 20 hrs by CLSI-based microdilution method; format: functional
[26] = Mitochondrial toxicity in human HepG2 cells assessed as reduction in cell viability after 24 hrs in presence of galactose by CellTiter-Glo assay; format: cell-based
Summary of the method: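 HepG2 cells are grown in DMEM supplemented with 10 mM galactose or 10 mM glucose and treated for 24 h. Viability is read by CellTiter-Glo luminescence. The CC90 is the concentration inhibiting 90% of cell viability, taken from dose–response curves. Oligomycin and tamoxifen serve as controls.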

Enterococcus faecium = experiment: Antibacterial activity against Enterococcus faecium TH6064 after 20 hrs by CLSI-based microdilution method; format: functional; settings: TH6064, 20 h
[27] = test system: Streptococcus pneumoniae D39; experiment: Inhibition of wild-type Streptococcus pneumoniae D39 ATP synthase atpE assessed as intracellular pH at 8 ug/ml measured at 5 mins by pH-sensitive GFP-based fluorescence assay (reference value: 7.34 +/- 0.04); format: cell-based; summary of the method: as §2
[28] = test system: Streptococcus pneumoniae D39; experiment: Inhibition of wild-type Streptococcus pneumoniae D39 ATP synthase atpE assessed as intracellular pH at 0.25 ug/ml measured at 15 mins by pH-sensitive GFP-based fluorescence assay (reference value: 7.34 +/- 0.04); format: cell-based; summary of the method: as §2
Streptococcus pneumoniae [29] = experiment: Bacteriostatic activity against Streptococcus pneumoniae D39 up 100 times MIC after 18 hrs by time-kill assay; format: functional, organism-based; summary of the method: as §1
Streptococcus pneumoniae [30] = experiment: Antibacterial activity against amoxicillin/penicillin/erythromycin/ertapenem/moxifloxacin/cefotaxime-resistant Streptococcus pneumoniae TH2889 (6B) after 20 hrs by CLSI-based microdilution method; format: functional
Escherichia coli = experiment: Antibacterial activity against Escherichia coli TH4746 after 20 hrs by CLSI-based microdilution method; format: functional; settings: TH4746, 20 h
Streptococcus pneumoniae [31] = experiment: Bactericidal activity against Streptococcus pneumoniae D39 assessed as fold reduction in CFU at 5 times MIC after 3 hrs by time-kill assay relative to control; format: functional; summary of the method: as §1

In the case of CC=C1C[N@]2CC[C@H]1C[C@H]2[C@H](O)c1ccnc2ccc(OC3CCC3)cc12, the Activity (Streptococcus pneumoniae [1]) is reported as “Active”, the pH [2] is reported as 6.82 and the MIC (Enterobacter cloacae) is reported as over 128 µg/mL. The MIC (Streptococcus pyogenes) was 32 µg/mL (≈ 87.8 µM), the FIC (Streptococcus pneumoniae [3]) was 0.63 - 1 and the inhibition [4] was “Active”. The Activity (Streptococcus pneumoniae [5]) was “Active”, the FIC (Streptococcus pneumoniae [6]) was 0.63 - 1 and the pH [7] was 7.02. The MIC (Acinetobacter baumannii) was 128 µg/mL (≈ 351 µM), the CC50 at 48 h [8] was 56 µM and the MIC (Streptococcus pneumoniae [9]) was 8 to 16 µg/mL (≈ 21.9 to 43.9 µM). The MIC (Streptococcus pneumoniae [10]) was 0.7 µM (≈ 0.255 µg/mL), the MIC (Streptococcus pneumoniae [11]) was 0.5 to 1 µg/mL (≈ 1.37 to 2.74 µM) and the pH [12] was 7.11. It also gave an MIC (Streptococcus pneumoniae [13]) of 4 µg/mL (≈ 11 µM), an MIC (Streptococcus pneumoniae [14]) of 0.5 µg/mL (≈ 1.37 µM) and an MBC (Streptococcus pneumoniae [15]) of 1 to 2 µg/mL (≈ 2.74 to 5.49 µM). The MIC (Streptococcus mitis) was 16 µg/mL (≈ 43.9 µM), the inhibition [16] was “Active” and the MIC (Streptococcus pneumoniae [17]) was 0.25 to 0.5 µg/mL (≈ 0.686 to 1.37 µM). For the same compound, the deltapH [18] was under 0.03, the Activity (Streptococcus pneumoniae [19]) was “Active” and the FIC (Streptococcus pneumoniae [20]) was 0.63 - 1. The FIC (Streptococcus pneumoniae [21]) was 0.63 - 1, the MIC [22] was over 256 µg/mL and the pH [23] was 6.68. The MIC (Staphylococcus aureus) was 128 µg/mL (≈ 351 µM), the CC90 at 24 h [24] was 150 µM and the MIC (Pseudomonas aeruginosa) was over 128 µg/mL. It also gave an MIC (Klebsiella pneumoniae) of 128 µg/mL (≈ 351 µM), an MIC (Streptococcus pneumoniae [25]) of 0.5 µg/mL (≈ 1.37 µM) and a CC90 at 24 h [26] of 150 µM. For the same compound, the MIC (Enterococcus faecium) was 64 to 128 µg/mL (≈ 176 to 351 µM), the pH [27] was 6.66 and the deltapH [28] was -0.52. For the same compound, the Activity (Streptococcus pneumoniae [29]) was “Active”, the MIC (Streptococcus pneumoniae [30]) was 0.5 µg/mL (≈ 1.37 µM) and the MIC (Escherichia coli) was over 128 µg/mL.

In the case of CN[C@H](CC(C)C)C(=O)N[C@H]1C(=O)N[C@@H](CC(N)=O)C(=O)N[C@H]2C(=O)N[C@H]3C(=O)N[C@H](C(=O)N[C@H](C(=O)O)c4cc(O)cc(O)c4-c4cc3ccc4O)[C@H](O)c3ccc(c(Cl)c3)Oc3cc2cc(c3O[C@@H]2O[C@H](CO)[C@@H](O)[C@H](O)[C@H]2O[C@H]2C[C@](C)(N)[C@H](O)[C@H](C)O2)Oc2ccc(cc2Cl)[C@H]1O [VANCOMYCIN], the “fold change (FC)” value (Streptococcus pneumoniae [31]) is reported as 1000.
